EP2 antag: blocks the human prostaglandin E2 receptor EP2. P43116. C6 glioma cells expressing human EP2, cAMP TR-FRET; cells stimulated with saturating PGE2. inhibition, % at 25 µM. actives 0.52% (n = 260,000);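 active means percent inhibition above 40 after rounding to a whole number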;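 further: rat C6 glioma host cells with rolipram phosphodiesterase inhibitor present; the protocol text gives 20 µM as final concentration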
EP2 modulator: modulators of human EP2 prostaglandin E2 receptor; actives 0.83% (n = 260,000); P43116; EP2-expressing cells, cAMP HTRF FRET, PGE2 co-stimulation; induction, % at 25 µM;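 active means compounds whose cAMP rise, as percent of the full-agonist control response, exceeds 60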;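 further: rat C6 glioma line stably carrying human EP2 under a CMV promoter; the protocol text gives 20 µM as final concentration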
OX1R antag-1: OX1R (human) antagonism. inhibition, % at 6.6 µM. AID 485270. actives 1.8% (n = 330,000). O43613. OX1R-expressing cells, FRET antagonist read-out; in the data active means inhibition mostly above about 38%, no sharp cut-off; inactive means mostly below about 40%
GPR7 antag: human neuropeptides B/W receptor 1 antagonism. inhibition, % at 4.4 µM. GPR7-expressing cells, fluorescence antagonist assay. AID 1861. actives 1.1% (n = 290,000); in the data active means inhibition above about 16%, passing the limit was not always enough;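 further: cells stimulated with the agonist NPW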
Target sequence (P48145 whole entry, looked up): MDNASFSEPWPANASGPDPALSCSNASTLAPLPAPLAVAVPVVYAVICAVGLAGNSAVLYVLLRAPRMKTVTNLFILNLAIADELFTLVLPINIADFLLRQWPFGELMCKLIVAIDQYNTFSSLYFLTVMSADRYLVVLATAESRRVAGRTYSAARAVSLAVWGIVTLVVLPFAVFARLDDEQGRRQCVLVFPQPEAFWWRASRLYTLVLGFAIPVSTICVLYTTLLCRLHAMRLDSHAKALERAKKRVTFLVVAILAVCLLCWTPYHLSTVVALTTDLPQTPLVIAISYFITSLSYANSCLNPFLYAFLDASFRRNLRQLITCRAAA
OX1R antag-2: blocks the human orexin 1 receptor | CHO/OX1R cells, Fluo-8 calcium fluorescence, orexin A | O43613 | AID 434989 | inhibition, % at 5 µM | actives 0.43% (n = 330,000);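 active means inhibition above its plate's threshold, mean inhibition of all tested compounds on the plate plus 3 SD, cut at about 37% in these data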
CHO parental Ca: signal in parental CHO cells, OX1R antagonist counter-screen; actives 0.63% (n = 330,000); inhibition, % at 5.6 µM; parental CHO-K1, ATP-induced calcium, Fluo-8 fluorescence;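 active means inhibition above that plate's mean sample inhibition plus 3 SD, cut at about 26% in these data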
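Assay system: parental CHO cells; Read-out basis: percent inhibition of ATP-evoked calcium rise, normalized to controls; Benchmarks: ATP and no-ATP DMSO wells; Compound dosing: single nominal dose of 5.6 µM per compound; Signal: Fluo-8 calcium dye fluorescence; Also added: ATP as calcium-mobilizing challenge; Repeats: singlicate.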
EP2 cAMP induct: EP2 receptor cAMP induction, counter-screens negative; calls only at 20 µM (by protocol); shares compounds with EP2 modulator; C6 glioma EP2 cells, cAMP HTRF induction; plus low (about EC15) PGE2 agonist; AID 1080; actives 47% (n = 1,300);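 active means cAMP induction above 50% in the main assay while under 30% in all four parallel counter assays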;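 further: rat C6 glioma cells stably expressing human EP2 receptor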
Numbers stand for hits; . = inactive; / = no result given; + = active, no number; ! = not confirmed by another sample. Rows were chosen to be rich in hits. Some 3.7% of all compounds tested hit in one or more screens of this group.

SMILES	EP2 antag	EP2 modulator	OX1R antag-1	GPR7 antag	OX1R antag-2	CHO parental Ca	EP2 cAMP induct
CSc1nc(Oc2ccccc2)c2sccc2n1	.	66.3	.	.	.	.	+
Cc1cc(OCC(=O)NCCc2ccc(S(N)(=O)=O)cc2)c2c(C)cc(=O)oc2c1	/	/	.	.	.	.	/
Oc1ccccc1-c1nc(N2CCCC2)c2ccccc2n1	.	74.9	.	.	.	.	.
Cc1cc2ccccn2c1C(=O)c1ccc(Cl)cc1	.	65	.	.	.	.	.
O=[N+]([O-])c1ccc(N2CCOCC2)nc1	.	.	.	.	.	.	/
COc1ccc(C(=O)NC(=S)N2CCCC2)cc1	/	/	.	.	.	.	/
O=C(CSc1nc2ccccc2o1)NCC1CCCO1 (stereo unspecified)	/	/	.	/	.	.	/
CCOc1ccccc1NC(=O)c1ccccc1-c1nc(-c2ccccc2)no1	.	66	.	.	.	.	.
CCCC(=O)N1CCN(c2ccc(NC(=O)c3ccc([N+](=O)[O-])o3)cc2Cl)CC1	.	.	/	.	/	/	/
CC(C)Sc1cc(N2CCOCC2)nc(-c2ccccc2)n1	.	74	.	.	.	.	+
Cc1cc(SCC(=O)c2ccccc2)nc2ccccc12	.	.	/	/	/	/	.
Cc1cc(N)c2cc(NC(=O)Nc3ccc4nc(C)cc(N)c4c3)ccc2n1	48.7	61.5	/	/	/	/	.
CC(C)NC(=S)N1CCN(Cc2ccc3c(c2)OCO3)CC1	.	.	.	.	.	.	/
c1ccc(CCc2ccccc2-c2nc(-c3ccccn3)no2)cc1	.	101	.	.	.	.	+
O=C(C(c1ccccc1)c1ccccc1)N1CCCc2ccccc21	.	78	.	.	.	.	+
N#CCSc1nc2ccccc2c(=O)n1CCC(=O)NC1CCCCC1	.	.	.	.	.	.	/
O=C(OCCCc1cc2ccccc2c(=O)o1)c1ccccc1C(F)(F)F	/	/	.	/	.	.	/
O=C(CCCCl)Nc1nc(-c2ccc3c(c2)OCCO3)cs1	/	/	.	.	.	.	/
Cc1cc(C(=O)Nn2c(C3CCCCC3)nc3ccccc3c2=O)ccc1[N+](=O)[O-]	.	.	.	.	.	.	/
COC(=O)C1C(c2ccccc2)C(C(=O)OCc2ccco2)C1c1ccccc1 (stereo unspecified)	.	68	.	.	.	.	.
Cc1ccc(-c2nc3ccccc3nc2Cl)cc1	.	65	.	.	.	.	.
O=C(CN1CCCCCCC1)Nc1ccc(Cl)cc1Cl	.	66	.	.	.	.	.
Cc1ccccc1Nc1cccc2nonc12	.	67	.	.	.	.	+
CCC(C)NC(=O)c1cc(-c2ccccc2O)on1 (stereo unspecified)	.	.	.	.	.	.	/
CCC1(c2ccc(F)cc2)NC(=O)N(CC(=O)Nc2ccc(-c3nc4ccc(C)cc4s3)cc2)C1=O (stereo unspecified)	.	.	.	.	.	.	/
SMILES	EP2 antag	EP2 modulator	OX1R antag-1	GPR7 antag	OX1R antag-2	CHO parental Ca	EP2 cAMP induct
CCOC(=O)C1=C(C)OC(N)=C(C#N)C1c1cc(C)sc1C (stereo unspecified)	.	.	.	.	.	.	.
COCCCNCCCCOc1ccc(Br)cc1Cl	.	.	.	.	.	.	/
COC(=O)c1ccc(Oc2nc(C)cc(Oc3ccccc3)n2)cc1	.	.	.	.	.	.	/
CN=C1CC(SC)=C1c1ccc(C)cc1	56	72	.	.	.	.	+
CC1CCCN(C(=O)CSc2cnc3ccccc3n2)C1 (stereo unspecified)	.	68	.	.	.	.	.
CCOC(=O)COn1c(=O)c(-c2ccc(OC)c(OC)c2)[n+]([O-])c2ccccc21	.	.	51	.	.	.	/
CC(C)N(CCNC(=O)c1oc(=O)c2ccccc2c1-c1ccccc1)Cc1ccco1	.	68.7	.	.	.	.	.
Cc1ccc(NC(=S)N/N=C2\CC3CC=CC23)c(C)c1 (stereo unspecified)	.	.	.	.	.	.	/
CCOC(=O)CN(C(=O)CSc1nnc(Cc2ccccc2)n1-c1ccc(C)cc1)c1ccccc1	.	.	.	.	.	.	.
COc1ccc(CNC(=O)C(=O)NCc2cccnc2)cc1	.	.	.	.	.	.	/
CC(=O)Nc1ncnc2c1c(-c1ccc(Cl)cc1)nn2C(C)(C)C	.	.	.	.	.	.	/
CCN1C(=O)/C(=C/c2ccc(Cl)cc2)SC1=S	.	.	/	/	/	/	/
Cc1nc(SCCC(=O)O)c2ccccc2n1	.	82.5	.	.	.	.	.
Cc1cc(Nc2cccc(Br)c2)c2ccccc2n1	/	/	.	/	.	.	/
CNC(=O)c1ccc(NC(=O)C2CCN(c3ncnc4sc(C)c(C)c34)CC2)cc1	/	/	.	.	.	.	/
FC(F)(F)c1cc(-c2ccccc2)nc2nc(N3CCOCC3)sc12	.	67	.	.	.	.	+
Cc1cc(-c2cncnc2C2CCCN(C(=O)CN3C(=O)C4C5CCC(C5)C4C3=O)C2)on1 (stereo unspecified)	/	.	/	/	/	/	/
COc1ccc(S(=O)(=O)N(Cc2ccccc2)Cc2nc(-c3ccccc3)no2)cc1	.	.	.	.	.	.	+
CCSc1cc(N2CCOCC2)nc(-c2ccc(Cl)cc2)n1	.	76	.	.	.	.	+
O=S(=O)(O)c1cccc2c(N=Nc3ccc(O)c4ncccc34)cccc12	/	/	.	.	.	.	/
Nc1ccc(SC(F)(F)F)cc1C(=O)c1ccccc1	/	69	.	.	.	.	.
COc1cc(/C=N/O)cc(Br)c1OCc1ccc(Cl)cc1	.	.	.	.	.	.	/
CC1=C(C#N)c2nc(N)c(C#N)c(C)c2/C1=C\c1ccc(Cl)cc1	.	.	/	/	/	/	/
N#CCSc1nc2ccccc2c(=O)n1C1CCCCC1	.	71	.	.	.	.	+
CN(CC(=O)N1CC(=O)N(CCc2ccccc2)C(=O)C1)S(=O)(=O)c1cccc2nsnc12	.	.	.	.	.	.	/
SMILES	EP2 antag	EP2 modulator	OX1R antag-1	GPR7 antag	OX1R antag-2	CHO parental Ca	EP2 cAMP induct
COc1ccc(-c2cc(C(F)(F)F)nc(N3CCOCC3)n2)cc1OC	.	70	.	.	.	.	+
Cc1cc(NC(=O)C2CCCN(S(=O)(=O)c3c(C)noc3C)C2)no1 (stereo unspecified)	.	.	.	.	.	.	/
Cc1ccccc1-n1c(SCC(=O)N2CCC(C(=O)O)CC2)nnc1-c1ccncc1	.	.	.	.	.	.	/
CC(NCc1cccc(OCc2ccccc2)c1)C(O)c1ccccc1 (stereo unspecified)	.	.	.	.	.	.	/
O=C(CCS(=O)(=O)c1cccc2nsnc12)N1CC(=O)N(CCc2ccccc2)C(=O)C1	.	.	53	.	.	.	/
Oc1cc(Nc2cccnc2)cc2cccnc12	/	/	.	/	.	.	/

Screening results from PubChem.
